Consider eight compounds from ChEMBL document CHEMBL3272339, “Catechol O-methyltransferase. 7. Affinity labeling with the oxidation products of 6-aminodopamine” (J Med Chem, 1976).

Calls of active or inactive are those of the source. No cut-off for these calls is given here.

A short description of series [1]: Half life of the compound assessed as cyclization to 6-hydroxy-2H-indol-5(3H)-one at 37 degC. The class given is physicochemical.
Series [2] in a line: Chemical stability of the compound assessed as polymerization under aerobic condition by spectrophotometric analysis. Type of series: physicochemical.
Series [3] in a line: Chemical stability of the compound in seal ampules containing water under nitrogenous condition at 5 umol/ml measured up to 4 hrs. The class given is physicochemical. To be noted: buffer, 5000 µM. The method, boiled down:
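Stock prepared fresh for each experiment at 5 μmol/ml in water in sealed ampules under nitrogen; aliquots withdrawn as needed and checked for signs of oxidation over up to 4 hr.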

Series [4] has as its target T1, Catechol O-methyltransferase (Rattus norvegicus) (UniProt P22734).
T1 sequence (whole entry): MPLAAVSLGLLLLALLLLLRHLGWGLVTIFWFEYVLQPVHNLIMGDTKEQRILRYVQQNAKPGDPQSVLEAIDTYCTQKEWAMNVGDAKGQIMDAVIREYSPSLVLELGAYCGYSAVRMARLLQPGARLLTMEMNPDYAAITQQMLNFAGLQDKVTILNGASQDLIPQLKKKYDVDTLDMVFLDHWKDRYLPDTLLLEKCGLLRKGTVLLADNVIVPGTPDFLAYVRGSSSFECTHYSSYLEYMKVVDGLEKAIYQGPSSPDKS
Put plainly: Inhibition of Sprague-Dawley rat liver COMT under aerobic condition at 37 degC in presence of catalase.

The target in series [5] is T1, Catechol O-methyltransferase (Rattus norvegicus). Put plainly: Inhibition of Sprague-Dawley rat liver COMT under anaerobic condition at 37 degC.
Series [6] has the same target. Put plainly: Inhibition of Sprague-Dawley rat liver COMT under aerobic condition at 37 degC in presence of antioxidant sodium metabisulfite.
Series [7] shares this target. Put plainly: Irreversible inhibition of Sprague-Dawley rat liver COMT.
For series [8] the target is unchanged. Put plainly: Inhibition of Sprague-Dawley rat liver COMT using 10 mM DHA/0.4 mM SAM as substrate assessed as residual activity under aerobic condition at 189 uM at 37 degC after 40 mins relative to control.
The target is the same in series [9]. Put plainly: Inhibition of Sprague-Dawley rat liver COMT using 10 mM DHA as substrate assessed as residual activity under aerobic condition at 189 uM at 37 degC after 40 mins relative to control.
The target is the same in series [10]. Put plainly: Inhibition of Sprague-Dawley rat liver COMT using 10 mM DHA/0.4 mM SAH as substrate assessed as residual activity under aerobic condition at 189 uM at 37 degC after 40 mins relative to control.
For series [11] the target is unchanged. Put plainly: Inhibition of Sprague-Dawley rat liver COMT using 0.76 mM SAM as substrate assessed as residual activity under aerobic condition at 189 uM at 37 degC after 40 mins relative to control.
Series [12] has the same target. Put plainly: Inhibition of Sprague-Dawley rat liver COMT at 0.25 mM preincubated for > 50 mins at 37 degC.
For series [13] the target is unchanged. Put plainly: Inhibition of Sprague-Dawley rat liver COMT assessed as residual activity under aerobic condition at 189 uM at 37 degC after 40 mins relative to control. The method, boiled down: (§1)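 Partially purified rat liver COMT (male Sprague-Dawley, calcium phosphate stage, ~50-fold) preincubated at 37° with inhibitor (189 μM), MgCl2 1.38 mM, phosphate buffer pH 7.60. Additions: sodium metabisulfite 0.15 M or catalase 250 μg. Anaerobic runs in sealed ampules under nitrogen. Residual activity vs unpreincubated controls; duplicates.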

For series [14] the target is unchanged. Put plainly: Inhibition of Sprague-Dawley rat liver COMT using 2.5 mM DHA/0.4 mM SAM as substrate assessed as residual activity under aerobic condition at 189 uM at 37 degC after 40 mins relative to control.
Series [15] shares this target. Put plainly: Inhibition of Sprague-Dawley rat liver COMT using 0.76 mM SAH as substrate assessed as residual activity under aerobic condition at 189 uM at 37 degC after 40 mins relative to control.
For series [16] the target is unchanged. Put plainly: Inhibition of Sprague-Dawley rat liver COMT using > 0.3 mM SAH as substrate at 0.19 mM at 37 degC after 40 mins.
Series [17] shares this target. Put plainly: Inhibition of Sprague-Dawley rat liver COMT using > 0.3 mM SAM as substrate at 0.19 mM at 37 degC after 40 mins.
Series [18] has the same target. Put plainly: Inhibition of Sprague-Dawley rat liver COMT using 2.5 mM DHA as substrate assessed as residual activity under aerobic condition at 189 uM at 37 degC after 40 mins relative to control.
Series [19] has the same target. Put plainly: Inhibition of Sprague-Dawley rat liver COMT assessed as residual activity under aerobic condition at 189 uM at 37 degC after 40 mins in presence of antioxidant sodium metabisulfite relative to control. The method, boiled down: as §1
Series [20] shares this target. Put plainly: Inhibition of Sprague-Dawley rat liver COMT assessed as residual activity under anaerobic condition at 189 uM at 37 degC after 40 mins relative to control. The method in brief:
as §1

For series [21] the target is unchanged. Put plainly: Inhibition of Sprague-Dawley rat liver COMT assessed as residual activity under aerobic condition at 189 uM at 37 degC after 40 mins in presence of catalase relative to control. The method, boiled down:
as §1

For series [22] the target is unchanged. Put plainly: Inhibition of Sprague-Dawley rat liver COMT at 0.25 to 1.25 mM preincubated for > 50 mins at 37 degC. The method in brief:
(§2)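 COMT came from male Sprague–Dawley rat liver (180–200 g), purified about 50-fold through the calcium phosphate stage. Inhibitor (fresh aqueous stock under N₂) was preincubated with enzyme, MgCl₂ and phosphate buffer pH 7.60 at 37°. Timed aliquots were assayed for 5 min at 37° with ¹⁴C-SAM and 3,4-dihydroxybenzoate or DHA, stopped with HCl, and products extracted and counted. Residual activity was taken against unpreincubated controls, in duplicate.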

The target is the same in series [23]. Put plainly: Inhibition of Sprague-Dawley rat liver COMT.
Series [24] has the same target. Put plainly: Inhibition of Sprague-Dawley rat liver COMT at 16 to 64 uM preincubated > 50 mins at 37 degC. The method, boiled down:
as §2

For series [25] the target is unchanged. Put plainly: Inhibition of Sprague-Dawley rat liver COMT under aerobic condition at 5 mM preincubated up to 90 mins followed by enzyme addition at 37 degC measured after 20 mins. The method, boiled down:
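Inhibitor at 5.0 mM in phosphate buffer pH 7.60 was air-oxidised at 37° for various times. Aliquots then went into preincubation mixtures with purified rat liver COMT (final 64 μM) for 20 min at 37°. Residual activity was measured by the radiochemical assay with ¹⁴C-SAM and catechol substrate, with methylated products extracted into toluene–isoamyl alcohol and counted.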

As to `N=C1C=C(O)C(=O)C=C1CCN`, the half-life in [1] is 30 s.
Regarding `C[N+](C)(C)CCC1=CC(=O)C(O)=CC1=N.[Br-]`, the Stability entry in [2] is listed as “Unstable”.
Take `Br.Br.CN(C)CCc1cc(O)c(O)cc1N`: the Stability entry in series [3] is reported as “Stable”. Moreover, the inhibition result in series [4] and in [7] was “Active” each time. Further, the inhibition entry in series [5] and in [6] was “inactive” in each case.
With `Br.CN(C)CCC1=CC(=O)C(O)=CC1=N`, the Stability result in series [2] was “Unstable”.
Turning to `NCCc1cc(O)c(O)cc1N`, the Activity in [8] was determined as 85%; in series [9], 17%; in [10], 94%; in [11] it was 26%; in [13], 2%; in series [14] it was 63%. Moreover, the Activity was found to be 52% in [15]; 10% in series [18]; 77% in [19]; 103% in series [20]; 1% in series [21]. Besides, the inhibition entry in series [12], in series [16], in series [17] and in series [7] was “Active” in each case. In addition, the Stability entry in [3] was “Stable”.
Regarding `Br.NCC1(c2cc(O)c(O)cc2N)CCCC1`, in [3], the Stability result is on record as “Stable”. Further, the inhibition entry in series [5] and in series [6] was “inactive” each time. Moreover, the inhibition result in series [22] is “Active”.
Consider `Br.CC(N)C(C)(C)c1cc(O)c(O)cc1N` (centres undefined), for which, in series [3], the Stability entry is “Stable”. Moreover, the inhibition entry in series [5] and in series [6] was “inactive” throughout. For the same compound, in series [23], the inhibition result was “Active”.
As to `Br.C[N+](C)(C)CCc1cc(O)c(O)cc1N.[Br-]`, in series [3], the Stability entry was “Stable”. Besides, the inhibition entry in series [4] and in series [7] was “Active” in each case. The inhibition result in [5], in series [6], in [24] and in [25] was “inactive” in each case.

As usually defined, the half-life is the time in which the quantity being followed falls by half.
